In PMC5808564 (ChemMedChem, 2017):
≈ marks a conversion by molar mass, not a printed value.

Tests used:
[1] = system: T. brucei bloodstream form (BSF) parasites (cell line 90-13, a 427 strain); assay: microbe, parasite or virus in culture; type: cell-based, Trypanosoma brucei; conditions: BLD = below level of detection
Plasma stability, human = type: in vitro ADME
[2] = molecular target: recombinant T. brucei hexokinase 1 (rTbHK1) (Trypanosoma brucei, UniProt Q38C42); assay: biochemical; type: biochemical; conditions: compared to bromide 2
[3] = Microsomal stability, human; type: in vitro ADME
[4] = Microsomal stability, mouse; type: in vitro ADME
Adrenergic α1B = molecular target: T1, Adrenergic α1B (Rattus norvegicus, UniProt P15823); assay: PanLabs LeadProfilingScreen radioligand binding; conditions: read-out: percent inhibition
T1 sequence (P15823 1-515): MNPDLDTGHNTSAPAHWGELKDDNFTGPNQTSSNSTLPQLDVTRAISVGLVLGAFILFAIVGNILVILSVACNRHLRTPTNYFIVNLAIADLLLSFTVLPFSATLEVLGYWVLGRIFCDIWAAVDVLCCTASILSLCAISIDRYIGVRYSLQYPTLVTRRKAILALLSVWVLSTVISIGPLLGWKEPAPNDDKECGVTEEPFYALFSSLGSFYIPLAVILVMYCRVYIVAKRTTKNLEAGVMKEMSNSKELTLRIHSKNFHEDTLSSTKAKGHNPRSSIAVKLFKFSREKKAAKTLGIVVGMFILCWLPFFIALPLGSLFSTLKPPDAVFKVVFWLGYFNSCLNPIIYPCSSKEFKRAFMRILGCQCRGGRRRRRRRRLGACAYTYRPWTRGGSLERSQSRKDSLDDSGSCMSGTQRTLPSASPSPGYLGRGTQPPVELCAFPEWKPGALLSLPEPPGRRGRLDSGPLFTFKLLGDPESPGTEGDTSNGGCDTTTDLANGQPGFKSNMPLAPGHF
Procedure, shortened: (§1)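 Test compound screened once, at 10 μM, against a panel of mammalian targets; each run in duplicate. Values are percent inhibition at that single concentration; no IC50 determinations were made.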

[5] = Aqueous solubility, kinetic solubility method; conditions: pH 7.4
[6] = molecular target: T2, Serotonin (5-hydroxytryptamine) 5-HT1A (Homo sapiens, UniProt P08908); assay: PanLabs LeadProfilingScreen radioligand binding; conditions: read-out: percent inhibition
T2 sequence (P08908 1-422): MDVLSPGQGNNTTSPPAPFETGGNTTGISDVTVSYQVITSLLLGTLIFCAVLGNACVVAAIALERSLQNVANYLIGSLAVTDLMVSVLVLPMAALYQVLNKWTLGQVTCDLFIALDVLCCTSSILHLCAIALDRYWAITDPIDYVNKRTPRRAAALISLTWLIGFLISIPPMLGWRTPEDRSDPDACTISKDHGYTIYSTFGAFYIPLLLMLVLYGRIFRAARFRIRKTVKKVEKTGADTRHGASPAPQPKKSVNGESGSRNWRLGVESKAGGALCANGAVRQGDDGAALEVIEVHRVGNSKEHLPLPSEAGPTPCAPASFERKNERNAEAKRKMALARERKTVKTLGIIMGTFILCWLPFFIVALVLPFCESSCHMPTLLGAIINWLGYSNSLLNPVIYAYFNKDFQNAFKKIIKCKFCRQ
Procedure, shortened: as §1

[7] = molecular target: T3, Leukotriene, cysteinyl CysLT1 (Homo sapiens, UniProt Q9Y271); assay: PanLabs LeadProfilingScreen radioligand binding; conditions: read-out: percent inhibition
T3 sequence (Q9Y271 1-337): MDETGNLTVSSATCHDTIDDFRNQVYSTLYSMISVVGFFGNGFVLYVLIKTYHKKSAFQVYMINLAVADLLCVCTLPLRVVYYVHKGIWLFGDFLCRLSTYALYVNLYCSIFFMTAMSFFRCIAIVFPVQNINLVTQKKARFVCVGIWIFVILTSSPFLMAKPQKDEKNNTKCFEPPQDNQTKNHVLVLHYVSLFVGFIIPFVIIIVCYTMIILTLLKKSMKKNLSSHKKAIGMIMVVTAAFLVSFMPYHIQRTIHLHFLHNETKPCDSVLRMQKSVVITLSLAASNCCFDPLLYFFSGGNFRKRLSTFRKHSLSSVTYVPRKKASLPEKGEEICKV
Procedure, shortened: as §1

Plasma stability, mouse = type: in vitro ADME
Thyroid hormone = assay: PanLabs LeadProfilingScreen radioligand binding; conditions: 10 μM, duplicate, rat
Procedure, shortened: as §1

IMR-90 human cells = assay: Human cell line toxicity testing; type: cell-based; conditions: Homo sapiens, IMR-90, read-out: IMR90 toxicity (EC50)
Dopamine D1 = Dopamine D1 (Homo sapiens, UniProt P21728); assay: PanLabs LeadProfilingScreen radioligand binding; conditions: read-out: percent inhibition
Procedure, shortened: as §1

Histamine H2 = Histamine H2 (Homo sapiens, UniProt P25021); assay: PanLabs LeadProfilingScreen radioligand binding; conditions: read-out: percent inhibition
Procedure, shortened: as §1

[8] = molecular target: T4, human HK 4 (human glucokinase, hGlk) (Homo sapiens, UniProt P35557); assay: Specificity assay against human glucokinase; type: biochemical; conditions: read-out: % hGlk inhibition (10 μM)
T4 sequence (P35557 1-465): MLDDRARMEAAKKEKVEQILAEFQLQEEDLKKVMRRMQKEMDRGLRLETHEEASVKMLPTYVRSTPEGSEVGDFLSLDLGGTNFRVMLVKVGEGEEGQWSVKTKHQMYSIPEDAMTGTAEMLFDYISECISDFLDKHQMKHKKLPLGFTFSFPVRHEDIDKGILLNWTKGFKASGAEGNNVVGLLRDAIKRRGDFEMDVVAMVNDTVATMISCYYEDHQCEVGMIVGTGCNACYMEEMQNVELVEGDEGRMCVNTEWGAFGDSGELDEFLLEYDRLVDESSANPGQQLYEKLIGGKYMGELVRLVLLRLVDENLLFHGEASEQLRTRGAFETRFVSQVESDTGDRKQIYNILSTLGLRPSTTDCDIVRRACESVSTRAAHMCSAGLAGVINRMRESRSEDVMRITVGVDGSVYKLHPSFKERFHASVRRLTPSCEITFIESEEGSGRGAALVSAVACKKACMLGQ
Procedure, shortened: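 Uses human hexokinase 4 (glucokinase; GenBank BC001890). Activity is read through a coupled reaction in which glucose-6-phosphate dehydrogenase converts the glucose-6-phosphate formed to 6-phosphogluconate. The coincident NADPH formation is followed at 340 nm.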

[9] = molecular target: Dopamine transporter (DAT) (Homo sapiens, UniProt Q01959); assay: PanLabs LeadProfilingScreen radioligand binding; conditions: read-out: percent inhibition
Procedure, shortened: as §1

Dopamine D3 = Dopamine D3 (Homo sapiens, UniProt P35462); assay: PanLabs LeadProfilingScreen radioligand binding; conditions: read-out: percent inhibition
Procedure, shortened: as §1

Plasma protein binding = type: in vitro ADME; conditions: mouse, mouse species

Dopamine transporter (DAT), sequence (Q01959 whole entry): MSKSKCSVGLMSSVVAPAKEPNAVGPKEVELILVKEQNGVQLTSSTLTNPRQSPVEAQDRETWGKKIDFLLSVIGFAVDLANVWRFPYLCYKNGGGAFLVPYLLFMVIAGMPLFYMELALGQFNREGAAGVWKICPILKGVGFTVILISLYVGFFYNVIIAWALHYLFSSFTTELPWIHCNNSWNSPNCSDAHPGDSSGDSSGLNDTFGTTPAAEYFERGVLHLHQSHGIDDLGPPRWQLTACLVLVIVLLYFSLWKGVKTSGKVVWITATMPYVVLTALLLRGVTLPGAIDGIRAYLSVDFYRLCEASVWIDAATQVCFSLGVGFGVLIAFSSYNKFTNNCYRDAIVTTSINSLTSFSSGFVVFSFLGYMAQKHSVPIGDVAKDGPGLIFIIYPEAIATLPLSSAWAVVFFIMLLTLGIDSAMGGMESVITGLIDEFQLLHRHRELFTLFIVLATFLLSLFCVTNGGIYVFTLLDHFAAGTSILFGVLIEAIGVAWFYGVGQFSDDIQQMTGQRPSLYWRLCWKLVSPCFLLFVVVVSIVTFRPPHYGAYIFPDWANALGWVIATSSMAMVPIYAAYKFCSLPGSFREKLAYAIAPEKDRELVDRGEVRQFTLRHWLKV
Histamine H2, sequence (P25021 whole entry): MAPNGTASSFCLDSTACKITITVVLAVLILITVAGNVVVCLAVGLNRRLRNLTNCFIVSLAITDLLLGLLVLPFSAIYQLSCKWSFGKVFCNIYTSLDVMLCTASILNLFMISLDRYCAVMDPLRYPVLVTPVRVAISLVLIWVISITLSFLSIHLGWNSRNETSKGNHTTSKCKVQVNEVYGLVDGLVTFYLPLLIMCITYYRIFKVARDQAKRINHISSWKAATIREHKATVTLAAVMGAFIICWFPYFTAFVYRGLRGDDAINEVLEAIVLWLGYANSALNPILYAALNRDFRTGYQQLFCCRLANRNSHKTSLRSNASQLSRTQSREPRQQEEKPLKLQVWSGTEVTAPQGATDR
Dopamine D3, sequence (P35462 whole entry): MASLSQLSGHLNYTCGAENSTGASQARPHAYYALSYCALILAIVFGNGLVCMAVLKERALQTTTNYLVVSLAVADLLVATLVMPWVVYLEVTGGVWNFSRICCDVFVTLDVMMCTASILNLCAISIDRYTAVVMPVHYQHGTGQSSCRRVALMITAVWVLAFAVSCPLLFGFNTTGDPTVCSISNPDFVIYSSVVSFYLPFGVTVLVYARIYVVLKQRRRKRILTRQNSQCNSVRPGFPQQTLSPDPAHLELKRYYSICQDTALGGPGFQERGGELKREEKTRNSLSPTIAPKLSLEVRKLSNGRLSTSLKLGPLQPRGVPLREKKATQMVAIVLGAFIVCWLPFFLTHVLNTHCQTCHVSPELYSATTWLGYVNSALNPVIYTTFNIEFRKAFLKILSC
Dopamine D1, sequence (P21728 whole entry): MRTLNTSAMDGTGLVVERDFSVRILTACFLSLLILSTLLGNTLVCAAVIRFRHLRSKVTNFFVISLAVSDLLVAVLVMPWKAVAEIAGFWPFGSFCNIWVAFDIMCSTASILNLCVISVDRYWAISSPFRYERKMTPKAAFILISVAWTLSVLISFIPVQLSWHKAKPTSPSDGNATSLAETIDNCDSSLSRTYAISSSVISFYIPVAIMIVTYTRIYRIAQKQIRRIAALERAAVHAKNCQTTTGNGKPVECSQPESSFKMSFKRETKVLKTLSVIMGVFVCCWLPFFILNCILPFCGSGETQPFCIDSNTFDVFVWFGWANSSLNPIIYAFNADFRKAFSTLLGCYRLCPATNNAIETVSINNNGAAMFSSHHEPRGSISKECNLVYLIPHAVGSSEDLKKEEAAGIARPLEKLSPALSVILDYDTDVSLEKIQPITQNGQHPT

With `CC(C)(C)c1ccc(C(=O)Nc2cc(Cl)c(-c3ccccc3)cc2C(=O)O)cc1` [Compound 4f] the “% T. brucei BSF growth inhibition (10 μM)” value ([1]; 10 μM compound, 10 µM) was 95.4 ± 0.8%, the inhibition at 10 µM ([1]; Trypanosoma brucei, A-427, read-out: % T. brucei BSF growth inhibition (10 μM), 10 μM compound) was 95% and the “plasma stability, % parent remaining after 3 h” value (Plasma stability, human) was 80.8%. The “improvement in rTbHK1 potency” value [2] was 3.5 fold, the “microsomal stability, % parent remaining after 1 h” value [3] was 46.5% and the “microsomal stability, % parent remaining after 1 h” value [4] was 55.5%. The inhibition at 10 µM (Adrenergic α1B) was 53%, the solubility [5] was 9.6 µM (≈ 3.92 µg/mL) and the inhibition at 10 µM [6] was 90%. For the same compound, the inhibition at 10 µM [7] was 87%, the “plasma stability, % parent remaining after 3 h” value (Plasma stability, mouse) was 97.4% and the percent inhibition (Thyroid hormone) was 65%. It also gave a Papp (PAMPA permeability; PAMPA permeability (Pe), donor pH 6.2, acceptor pH 7.4) of 16 nm/s, a Papp (PAMPA permeability; pH 7.4, PAMPA permeability (Pe), donor pH 7.4, acceptor pH 7.4) of 490 nm/s and an EC50 (IMR-90 human cells) greater than 25 µM. It also gave an inhibition at 10 µM (Dopamine D1) of 57%, an inhibition at 10 µM (Histamine H2) of 98% and an inhibition at 10 µM [8] of 35.2 ± 8.3%. The inhibition at 10 µM [9] was 88%, the inhibition at 10 µM (Dopamine D3) was 86% and the fraction unbound (Plasma protein binding; 1 μM) was 0.01. For the same compound, the fraction unbound (Plasma protein binding; 10 μM) was 0.009.
